In test [1] the test system is Plasmodium falciparum. Description: Inhibition of Plasmodium falciparum choline kinase at 50 uM in presence of 100 uM ATP.
In test [2] the test system is Plasmodium falciparum. The test is described as follows: Inhibition of Plasmodium falciparum choline kinase at 150 uM in presence of 250 uM ATP.
For test [3], the system named is Plasmodium falciparum. Description: Inhibition of Plasmodium falciparum choline kinase at 150 uM in presence of 100 uM ATP.
Test [4] concerns Plasmodium falciparum. Description: Inhibition of Plasmodium falciparum choline kinase at 50 uM in presence of 250 uM ATP.
In test [5] the test system is Plasmodium falciparum. The test is described as follows: Inhibition of Plasmodium falciparum NF54 trophozoite at 10 uM. The test is classed as functional, organism-based. The essentials:
(§1)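 Sorbitol-synchronized NF-54 at 0.5% ring parasitemia, 1% hematocrit. Rings (0 h), trophozoites (24 h) or schizonts (36 h) exposed 8 h in CRPMI, then washed out. [3H]hypoxanthine (0.7 μCi/well) added at 24, 48 or 60 h respectively; harvest at 72 h and scintillation count. Read against stage-matched DMSO control; three experiments in triplicate.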

Test [6] deals with Plasmodium falciparum. Description: Inhibition of Plasmodium falciparum NF54 ring stage at 30 uM. The test is classed as functional, organism-based. The gist of the method:
as §1

For test [7], the system named is Plasmodium falciparum. The test is described as follows: Inhibition of Plasmodium falciparum NF54 as [3H]hypoxanthine uptake at 20 uM. The test is classed as functional, organism-based. The gist of the method: (§2)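 Asynchronous P. falciparum NF-54 in human B+ erythrocytes (1% hematocrit, 0.5–0.7% parasitemia) exposed to compound (DMSO stock diluted in RPMI) for 48 h. Then washed and pulsed 48 h with [3H]hypoxanthine 0.7 μCi/well. Harvested on glass-fibre filters and counted by scintillation. % inhibition vs DMSO control; three experiments in triplicate.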

Test [8] concerns Plasmodium falciparum. Description: Inhibition of Plasmodium falciparum NF54 as [3H]hypoxanthine uptake at 10 uM. In kind it is functional, organism-based. The essentials:
as §2

Test [9] deals with Plasmodium yoelii. Description: Antimalarial activity against intraperitoneal inoculated Plasmodium yoelii N67 in Swiss mice (Mus musculus) at 20 mg/kg intraperitoneal dose on day 4. In kind it is functional, organism-based. On the set-up: dose 20 mg/kg. The settings on record: N-67. The gist of the method:
(§3)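 P. yoelii N-67 in Swiss mice (22 ± 2 g, five per group), 1 × 10^5 parasitized RBC i.p. on day 0. Aqueous suspension given i.p. (0.20 ml) from 6 h post-inoculation, days 0–3. Day-4 parasitemia from Giemsa smears; % suppression = [(C − T)/C] × 100 on group means vs vehicle.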

Test [10] relates to Plasmodium falciparum. Description: Inhibition of phosphocholine biosynthesis in Plasmodium falciparum NF54 as intracellular free choline at 10 uM. The test is classed as functional, organism-based. The essentials:
(§4)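 NF-54 culture (15% parasitemia, 5% hematocrit) treated 1 h at 37°C (90% N2, 5% CO2) and washed. Labelled 4 h with 40 μM [methyl-14C]choline (5.6 mCi/mmol). Cells lysed in 5% TCA with freeze-thaw; phosphatidylcholine counted in pellet. Ether-extracted supernatant split on Dowex-50W: phosphocholine unbound, free choline eluted with 1 N HCl. Compared with DMSO control.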

The subject of test [11] is Plasmodium falciparum. The test is described as follows: Inhibition of choline kinase in Plasmodium falciparum NF54 assessed as incorporation of [methlyl-14C]choline into phosphocholine at 10 uM. The gist of the method: as §4
In test [12] the test system is Plasmodium yoelii. Description: Antimalarial activity against intraperitoneal inoculated Plasmodium yoelii N67 in Swiss mice (Mus musculus) at 5 mg/kg intraperitoneal dose on day 4. The test is classed as functional, organism-based. Also noted: dose 5 mg/kg. The settings on record: N-67. The gist of the method:
as §3

Test [13] has as its system Plasmodium falciparum. Description: Inhibition of Plasmodium falciparum choline kinase. The gist of the method: (§5)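 Purified recombinant PfCK (5 μg; Ni-NTA affinity plus gel filtration) incubated at 37°C for 45 min in 100 mM Tris-Cl pH 8.8, 5 mM ATP, 6 mM MgCl2, 250 μM [methyl-14C]choline (5.6 mCi/mmol). Stopped with Dowex-50W slurry; [14C]phosphocholine in supernatant counted by scintillation. DMSO control = 100%. Three experiments in triplicate.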

For test [14], the system named is Plasmodium yoelii. The test is described as follows: Antimalarial activity against intravenously inoculated Plasmodium yoelii N67 in Swiss mice (Mus musculus) at 10 mg/kg intraperitoneal dose on day 4. In kind it is functional, organism-based. Also noted: dose 10 mg/kg. The settings on record: N-67. The gist of the method: (§6)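 P. yoelii N-67 in Swiss mice (22 ± 2 g, five per group), 1 × 10^4 parasitized RBC i.v. on day 0. Aqueous suspension given i.p. (0.20 ml) from 6 h post-inoculation, days 0–3. Day-4 parasitemia from Giemsa smears; % suppression = [(C − T)/C] × 100 on group means vs vehicle.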

In test [15] the test system is Plasmodium yoelii. The test is described as follows: Antimalarial activity against intraperitoneal inoculated Plasmodium yoelii N67 in Swiss mice (Mus musculus) at 10 mg/kg intraperitoneal dose on day 4. Also noted: dose 10 mg/kg. The settings on record: N-67. In kind it is functional, organism-based. The essentials:
as §3

Test [16] has as its system Plasmodium falciparum. The test is described as follows: Inhibition of Plasmodium falciparum choline kinase at 100 uM. The essentials:
as §5

Test [17] concerns Plasmodium yoelii. Description: Antimalarial activity against intravenously inoculated Plasmodium yoelii N67 in Swiss mice (Mus musculus) at 5 mg/kg intraperitoneal dose on day 4. The test is classed as functional, organism-based. On the set-up: dose 5 mg/kg. The settings on record: N-67. The gist of the method:
as §6

The test system of test [18] is Plasmodium yoelii. Description: Antimalarial activity at day 4 against intravenously inoculated Plasmodium yoelii N67 in Swiss mice (Mus musculus) at 20 mg/kg intraperitoneal dose. In kind it is functional, organism-based. Also noted: dose 20 mg/kg. The settings on record: N-67. The essentials: as §6
The subject of test [19] is Plasmodium falciparum. The test is described as follows: Inhibition of phosphatidylcholine biosynthesis in Plasmodium falciparum NF54 as [methlyl-14C]choline uptake. The test is classed as functional, organism-based. The gist of the method:
as §4

Test [20] concerns Plasmodium falciparum. Description: Growth inhibition of schizont Plasmodium falciparum NF54 at 10 uM. The test is classed as functional, organism-based. The essentials: as §1

Usually inhibition stands for the drop in the measured response relative to a control, in per cent.

In the case of `C[N+]1(C)CCOC(O)(c2ccc(-c3ccc(C4(O)C[N+](C)(C)CCO4)cc3)cc2)C1` (stereo unspecified), the inhibition was found to be 16% in the test with Plasmodium falciparum [1], 18% with Plasmodium falciparum [2], 18% in the test with Plasmodium falciparum [3] and 16% in the test with Plasmodium falciparum [4].
Consider hexadecyltrimethylammonium bromide, for which the inhibition is 62% with Plasmodium falciparum [5]; 33.3% in the test with Plasmodium falciparum [6]; 81% in the test on Plasmodium falciparum [7]; 62% in the test with Plasmodium falciparum [8]; 60% with Plasmodium falciparum [1]; 42% in the test on Plasmodium falciparum [10]. Also, the inhibition amounted to 57% in the test with Plasmodium falciparum [11], 60% with Plasmodium falciparum [16] and 51% in the test with Plasmodium falciparum [20]. The Activity in the test with Plasmodium yoelii [9] is 77.2%; with Plasmodium yoelii [12], 36.8%; in the test on Plasmodium falciparum [13] it was “Dose-dependent effect”; in the test with Plasmodium yoelii [14], 64.2%; in the test on Plasmodium yoelii [15] it was 52.4%; in the test on Plasmodium yoelii [17] it was 48.7%. Further, the values for the Activity with Plasmodium yoelii [18] and in the test with Plasmodium falciparum [19] were 83.7% and “Dose-dependent effect”, respectively.
